Data from publication PMC3356144 (Frontiers in Oncology, 2011).
Entries after “also recorded” stand apart in the source; their conditions may differ.

How the values were obtained:
[1] = biological target: MLCP purified from pig aorta smooth muscle (Sus scrofa, UniProt P61292); test: MLCP/32P-MLC dephosphorylation inhibition assay; assay type: biochemical
Summary of the method: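 MLCP purified from pig aorta (PP1C plus truncated 60-kDa MYPT1). Substrate was chicken gizzard LC20 pre-labelled with [γ-32P]ATP. Reaction: 0.5 μM 32P-LC20, 50 nM MLCP, 0.1 nM okadaic acid, 1 mM DTT, 0.03% Brij35, 25 mM MOPS pH 7.0, with varied compound. Run 10 min at 30°C, stopped with TCA/BSA, released 32P counted. No-enzyme set as 0% and uninhibited as 100%; duplicates; IC50 by nonlinear regression.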

Solubility = assay type: physicochemical
LNCaP cells [2] = test: Growth inhibition; assay type: cell-based, human
Summary of the method: (§1)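 LNCaP seeded at 20,000 cells/well overnight in RPMI with 10% FBS, 1% L-glutamine, 1% pen/strep and 0.1 nM DHT. CWR22Rv1 (20,000/well), DU145 and PC-3 (5,000/well) seeded in the same medium without DHT. Treated with test compound in serum-free medium, five wells per concentration, for 48 h; vehicle was 0.001% DMSO. Viability read by WST-8 after 2 h at 450 nm (reference 655 nm). Initial-plating value subtracted, percent growth versus control calculated, GI50 derived; n = 5, SEM.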

CWR22Rv1 cells [3] = test: Growth inhibition; assay type: cell-based; settings: Homo sapiens, CWR22Rv1, 48 h, CWR22Rv1 (CWR), 48 h treatment
Summary of the method: as §1

DU145 cells [4] = test: Growth inhibition; assay type: cell-based; settings: Homo sapiens, DU-145, 48 h, DU145, 48 h treatment
Summary of the method: as §1

PC-3 cells [5] = test: Growth inhibition; assay type: cell-based; settings: Homo sapiens, PC-3, 48 h, PC-3, 48 h treatment
Summary of the method: as §1

LNCaP cells [6] = test: BrdU uptake assay, LNCaP; assay type: cell-based, human; settings: 1 μM, 24 h
Summary of the method: (§2)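 Cells seeded overnight in six-well plates: LNCaP 500,000/well, DU145 and PC-3 200,000/well. Treated with 1 μM test compound in serum-free medium for 24 h, then BrdU pulsed 1 h. Cells trypsinized, fixed in 4% formaldehyde 10 min, permeabilized, and labelled with FITC anti-BrdU 1 h at 25°C. Analysed by flow cytometry against untreated control; n = 3, mean ± SEM.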

DU145 cells [7] = test: BrdU uptake assay, DU145; assay type: cell-based, human; settings: DU145, 1 μM, 24 h
Summary of the method: as §2

PC-3 cells [8] = test: BrdU uptake assay, PC-3; assay type: cell-based, human
Summary of the method: as §2

PC-3 cells [9] = test: Cell cycle analysis by FACS, PC-3; assay type: cell-based, human; settings: 1 μM
Summary of the method: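 PC-3 seeded at 200,000 cells/well in six-well plates overnight, then serum-starved 24 h. Treated with 1 μM test compound; controls kept in serum-free medium. Incubated 6, 24 or 48 h, then trypsinized, ethanol-fixed and analysed for cell-cycle distribution by FACS. Values averaged from three independent experiments.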

CWR22Rv1 cells [10] = test: Cell cycle analysis by FACS, CWR22RV1; assay type: cell-based, human; settings: CWR22RV1, 24 h
LNCaP cells [11] = test: Cell cycle analysis by FACS, LNCaP; assay type: cell-based, human
PC-3 cells [12] = test: Analysis of actin disruption; assay type: cell-based, human
Summary of the method: (§3)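 PC-3 seeded at 100,000 cells/dish in RPMI with 10% FBS and left to adhere 48 h. LNCaP seeded at 200,000 cells/dish and left 24 h in RPMI with 10% FBS and 0.1 nM DHT. Medium replaced with test compound (250 nM–5 μM) for 2 h. Cells fixed in 4% formaldehyde 10 min, permeabilized with 0.1% Triton X-100 30 min, stained with Alexa Fluor–phalloidin 10 min, then imaged against untreated controls.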

LNCaP cells [13] = test: Analysis of actin disruption; assay type: cell-based, human; settings: 2 h, 250 nM up to highest dose 5 μM
Summary of the method: as §3

PC-3 cells [14] = test: Chemotaxis assay; assay type: cell-based, human; settings: IGF-1 attractant
Summary of the method: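 96-well Boyden chamber with 8-μm porous membrane. 200,000 PC-3 cells per upper well in serum-free medium with test compound. Lower wells held IGF-1 plus the same compound concentration; serum-free medium served as negative control. Incubated overnight at 37°C, 5% CO2. Membrane fixed and Diff-Quik stained, upper-surface cells scraped off, absorbance read at 595 nm; n = 5, mean ± SEM.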

PC-3 cells [15] = test: Cellular morphology after treatment; assay type: cell-based, human; settings: PC-3, 1 μM, 24 h
[16] = tested on: human prostate cancer tissue; test: Displacement of 17e staining of prostate tissue by calyculin A; assay type: binding; settings: calyculin A 1 μM pretreatment 10 min, then 17e 10 μM 1 h
Summary of the method: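 Serial sections of human prostate tissue. One section stained with 10 μM test compound for 1 h. The adjacent section was pretreated with 1 μM calyculin A for 10 min before the same staining. Compound fluorescence intensity imaged and compared between paired sections.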

MLCP purified from pig aorta smooth muscle, sequence (P61292 2-327 limits assumed): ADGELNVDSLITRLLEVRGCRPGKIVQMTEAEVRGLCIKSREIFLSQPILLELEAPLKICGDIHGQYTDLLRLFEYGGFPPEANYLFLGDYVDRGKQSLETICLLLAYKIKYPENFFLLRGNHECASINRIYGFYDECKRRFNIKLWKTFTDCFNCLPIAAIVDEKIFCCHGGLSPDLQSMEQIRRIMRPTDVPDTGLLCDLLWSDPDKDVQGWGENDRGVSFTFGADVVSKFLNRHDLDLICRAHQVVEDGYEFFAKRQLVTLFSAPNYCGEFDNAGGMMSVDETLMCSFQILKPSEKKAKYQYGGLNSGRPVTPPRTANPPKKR

In the case of `COc1cccc(-c2ccc(C(=O)Oc3ccc(-c4csc(NC(=N)N)n4)cc3)cc2)c1` [10a, 3′-methoxy-biphenyl-4-carboxylic acid 4-(2-guanidino-thiazol-4-yl)-phenyl ester], the IC50 [1] is reported as 12 µM and the “Solubility (relative)” value (Solubility) is reported as “much lower solubility than 17e”.

For `N=C(N)Nc1nc(-c2ccc(OC(=O)c3ccc(-c4ccccc4)cc3)cc2)cs1` [13a, biphenyl-4-carboxylic acid 4-(2-guanidino-thiazol-4-yl)-phenyl ester], the IC50 [1] was 74 µM.

In the case of `N=C(N)Nc1nc(-c2ccc(NC(=O)c3ccc4ccccc4c3)cc2)cs1` [13h, naphthalene-2-carboxylic acid [4-(2-guanidino-thiazol-4-yl)-phenyl]-amide], the “Solubility (relative)” value (Solubility) is reported as “much lower solubility than 17e”.

For `COc1ccc(-c2csc(N=C(N)N)n2)cc1` [13m, N-[4-(4-methoxy-phenyl)-thiazol-2-yl]-guanidine], the IC50 [1] was 840 µM.

In the case of `Nc1nc(-c2ccc(OC(=O)c3ccc(-c4ccccc4)cc3)cc2)cs1` [14a, biphenyl-4-carboxylic acid 4-(2-amino-thiazol-4-yl)-phenyl ester], the IC50 [1] is reported as 485 µM.

With `CN(C)c1cccc2c(S(=O)(=O)Oc3ccc(-c4csc(NC(=N)N)n4)cc3)cccc12` [17e, 5-dimethylamino-naphthalene-1-sulfonic acid 4-(2-guanidino-thiazol-4-yl)-phenyl ester] the “GI50 of CRPC cell lines compared to AD prostate cells” value (LNCaP cells [2]; CRPC lines (CWR22Rv1, DU145, PC-3) versus LNCaP) was “four-fold lower”, the GI50 (LNCaP cells [2]; Homo sapiens, LNCaP, 48 h, 48 h treatment) was about 2 µM and the GI50 (CWR22Rv1 cells [3]) was about 0.5 µM. The GI50 (DU145 cells [4]) was about 0.5 µM, the GI50 (PC-3 cells [5]) was about 0.5 µM and the “DNA synthesis (BrdU incorporation)” value (LNCaP cells [6]) was “unaffected”. The “BrdU incorporation compared to control” value (DU145 cells [7]) was ~ 40%, the “Reduction in DNA synthesis as measured by BrdU uptake” value (PC-3 cells [8]; PC-3) was 10 fold and the “BrdU incorporation compared to control” value (PC-3 cells [8]; PC-3, 1 μM, 24 h) was ~ 10%. The Cell cycle effect (PC-3 cells [9]; 6 h) was “increased S and G2/M populations”, the Cell cycle effect (PC-3 cells [9]; 24 h) was “complete cell cycle arrest in the G2/M phase” and the “Cell death (SubG1 population)” value (PC-3 cells [9]; 48 h) was “increase in cells death”. The “Cell cycle effect (G2/M arrest persistence)” value (PC-3 cells [9]; through 48 h) was “continued unchanged”, the Cell cycle effect (CWR22Rv1 cells [10]) was “G2/M arrest” and the Cell cycle effect (LNCaP cells [11]) was “little change from control”. For the same compound, the “Actin disruption compared to control” value (PC-3 cells [12]; PC-3, 2 h, 250 nM, 1 μM and 5 μM) was “increasing amounts of actin disruption”, the “Concentration at which actin disruption begins” value (PC-3 cells [12]; PC-3, 2 h treatment) was 250 nM and the F-actin disruption (LNCaP cells [13]) was “did not show any disruption of the F-actin network; also recorded: no actin disruption; also recorded: did not demonstrate any F-actin disruption”. The “Migration of PC-3 cells” value (PC-3 cells [14]; 3 μM) was “reduced to the same level as wells that contained only serum free media”, the “Migrated cells compared with IGF-1 alone” value (PC-3 cells [14]; 5 μM) was “three times fewer cells” and the “Migration of PC-3 cells through the membrane” value (PC-3 cells [14]; increasing drug concentrations) was “dose dependent decrease”. For the same compound, the “Solubility (relative)” value (Solubility) was “higher solubility” and the Cellular morphology (PC-3 cells [15]) was “became more spherical”.

For `COC[C@@H]([C@H](O)[C@H](O)C(=O)NCC[C@H](C)c1nc(/C=C/C[C@@H]2O[C@]3(C[C@@H](O)[C@@H]2C)O[C@H]([C@H](C[C@H](O)[C@H](C)[C@H](O)[C@H](C)/C=C(C)/C(C)=C/C=C/C(C)=C\C#N)OC)[C@H](OP(=O)(O)O)C3(C)C)co1)N(C)C` [calyculin A], the “Reduction in fluorescence intensity due to 17e (17e binding)” value [16] was 60%.
